Test results taken from PMC6026531 (Molecular pharmaceutics, 2017).

What was measured:
[1] = tested on: PC3 prostate tumor xenografts; assay: In vivo MRI of PC3 tumor-bearing mice; parameters: species or system mouse; details: T1-weighted 3D FLASH, 0.1 mmol/kg i.v., imaged at 10, 20 and 30 min, n = 5
Outline: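 Male athymic nude mice carried subcutaneous PC3 xenografts (100 µL of 4×10^7 cells/mL in Matrigel) and were imaged at 5–8 mm tumor diameter on a 1.0 T scanner. Agents in saline were given i.v. at 0.1 mmol/kg Gd3+, with a gadoteridol control. Images were taken pre-contrast and every 10 min to 30 min by axial T1 spin echo (TR 500 ms, TE 8.144 ms) and coronal 3D FLASH (TR 17.362 ms, TE 6 ms, 15°). CNR was the tumor/muscle ROI signal […] normalised to noise.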

[2] = Relaxivity measurement of contrast agents; type: physicochemical; details: 1.5 T, in water, 37 °C

Compound	Time of peak CNR in PC3 tumors [1] [min]	r1 relaxivity [2] [mM⁻¹ s⁻¹]
CC(O)CN1CCN(CC(=O)[O-])CCN(CC(=O)[O-])CCN(CC(=O)[O-])CC1.[Gd+3] (stereo not drawn) [Gd(HP-DO3A), gadoteridol]	10	2.9
O=C([O-])CN1CCN(CC(=O)[O-])CCN(CC(=O)O)CCN(CC(=O)[O-])CC1.[Gd+3] [Gd-DOTA]	–	2.9
